TRPC4 PAM: positive allosteric modulators of TRPC4, primary screen, cell-based, mouse TRPC4beta, HEK293 mu-opioid, Fluo-4 calcium; DAMGO EC20, Fluo-4 Ca2+ flux; hits give high values; B-score at 10 µM; 310,000 tested, 0.42% active; AID 2227, 2009;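 active = B-score of calcium response area above 5 SD of library B-scores, with initial fluorescence ratio within 5 SD of library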
TRPC4 agonist: activators of mouse TRPC4 channel, primary screen, Fluo4 calcium, HEK293 TRPC4beta/mu-opioid cells | Short transient receptor potential channel 4 (Mus musculus), Q9QUQ5 | B-score at 10 µM | AID 2237, 2010 | Fluo4 calcium fluorescence; hits give high values | 310,000 tested, 0.49% active;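 active = B-score above 5 SD of library B-scores, and initial fluorescence ratio not above library mean plus 5 SD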;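 note: positive B-score marks a calcium rise read as TRPC4 activation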
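Assay system: HEK293 stable line with TRPC4beta plus mu-opioid receptor. Times: dye 45 min RT, read 110 s. Measured by: kinetic Fluo4 calcium fluorescence. Measure: B score of integrated ratio. Controls: assay buffer as low control, maximal DAMGO as high control.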
TRPC4 inh: inhibitors of mouse TRPC4 channel, primary screen, Fluo4 calcium, HEK293 TRPC4beta/mu-opioid cells | AID 2247, 2010 | DAMGO-evoked Fluo4 calcium flux; hits give low values | B-score at 10 µM | Short transient receptor potential channel 4 (Mus musculus), Q9QUQ5 | 300,000 tested, 0.39% active;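 active = B-score over 3 SD under the library average, no early fluorescence shift, positive overall ratio signal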
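Assay system – HEK293 line stably carrying TRPC4beta and mu-opioid receptor · Doses – single dose · Detection – Fluo4 calcium-dye fluorescence, kinetic read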
TRPC6 activator: mouse TRPC6 channel activators, primary screen, cell-based, HEK293, membrane potential dye; Short transient receptor potential channel 6 (Mus musculus), Q61143; 310,000 tested, 0.13% active; B-score at 10 µM; HEK293-TRPC6 membrane potential dye fluorescence; hits give high values;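 active = B-score of the integrated fluorescence ratio above library mean plus 3 SD, and starting fluorescence ratio within library mean plus 5 SD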;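 note: higher score means more depolarization so channel activation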
Target sequence (Q61143 whole entry, looked up): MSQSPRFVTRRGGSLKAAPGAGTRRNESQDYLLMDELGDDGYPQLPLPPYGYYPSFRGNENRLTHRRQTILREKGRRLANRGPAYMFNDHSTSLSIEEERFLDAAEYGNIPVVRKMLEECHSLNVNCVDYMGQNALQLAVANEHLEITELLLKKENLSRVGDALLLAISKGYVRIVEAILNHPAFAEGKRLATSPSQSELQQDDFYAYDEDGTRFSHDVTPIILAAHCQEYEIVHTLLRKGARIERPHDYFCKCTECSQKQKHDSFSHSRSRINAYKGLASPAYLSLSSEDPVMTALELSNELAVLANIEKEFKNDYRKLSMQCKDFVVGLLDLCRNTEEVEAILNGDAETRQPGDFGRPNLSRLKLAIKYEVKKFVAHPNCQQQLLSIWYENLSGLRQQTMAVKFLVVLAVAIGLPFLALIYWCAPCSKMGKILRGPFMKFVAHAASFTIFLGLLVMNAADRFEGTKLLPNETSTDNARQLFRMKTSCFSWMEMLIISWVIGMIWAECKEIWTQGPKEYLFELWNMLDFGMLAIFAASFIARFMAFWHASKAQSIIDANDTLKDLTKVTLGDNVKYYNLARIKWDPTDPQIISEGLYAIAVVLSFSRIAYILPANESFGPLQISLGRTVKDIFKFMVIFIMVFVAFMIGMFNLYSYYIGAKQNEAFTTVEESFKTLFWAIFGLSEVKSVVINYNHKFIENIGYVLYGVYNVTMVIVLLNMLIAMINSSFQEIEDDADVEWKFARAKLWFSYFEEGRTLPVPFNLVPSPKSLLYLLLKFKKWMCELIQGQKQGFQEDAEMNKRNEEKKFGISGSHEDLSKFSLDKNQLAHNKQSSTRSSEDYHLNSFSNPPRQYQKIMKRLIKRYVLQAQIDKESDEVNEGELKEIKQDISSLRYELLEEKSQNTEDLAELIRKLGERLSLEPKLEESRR
CR mimetic SO: reduction of superoxide in aged yeast, primary screen, HTS; S. cerevisiae aged cells, superoxide DHE fluorescence; hits give low values; superoxide response (% of plate mean), % at 10 µM; 330,000 tested, 0.18% active; AID 2690, 2010;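 active = superoxide response under a set limit, about three screen SD below normal, cut at about 65% in these data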;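 note: yeast aged for seven days with compound at 30 °C before DHE staining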
TRPC6 inhibitor: mouse TRPC6 channel inhibitors, primary screen, cell-based, HEK293, membrane potential dye. B-score at 10 µM. 310,000 tested, 1.1% active. ACh-evoked depolarization; hits give low values. AID 2553, 2010. Short transient receptor potential channel 6 (Mus musculus), Q61143;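 active = B-score under library mean minus 3 SD, initial fluorescence not abnormally high, positive integrated signal ratio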;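 note: B-score derived from integrated fluorescence ratio over the kinetic read; more negative B-score means stronger inhibition of depolarization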
CR mimetic CP: superoxide lowering in aged yeast cells, confirmation, cherry picked compounds. shares compounds with CR mimetic SO. S. cerevisiae aging, superoxide DHE fluorescence; hits give low values. superoxide response (% of plate), % at 10 µM. 850 tested, 1% active;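 active = superoxide signal below 65% of the plate average of sample wells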;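 note: cells aged with compound for 7 days at 30 degrees C before staining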
DHE counter: DHE quenching or ROS scavenging interference in aged yeast, artefact control for yeast caloric restriction mimetic project, S. cerevisiae BY4741, flow cytometry | shares compounds with CR mimetic SO | fluorescence response, % at 10 µM | DHE fluorescence; hits give low values | AID 435000, 2010 | 850 tested, under 10 active;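 active = fluorescence response below 15%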;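 note: lower means stronger quenching of DHE signal or ROS scavenging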
Numbers stand for hits; i = inactive; nt = no result shown. This is a sample that favours compounds with a hit; in the whole collection about 2.3% have one here.

SMILES	TRPC4 PAM	TRPC4 agonist	TRPC4 inh	TRPC6 activator	CR mimetic SO	TRPC6 inhibitor	CR mimetic CP	DHE counter
Cc1ccc(NC2=NCCC2)cc1Cl	i	i	i	i	65	i	i	i
CCN(Cc1ccccc1)S(=O)(=O)c1ccc(C(=O)Nc2nnc(C)o2)cc1	i	i	i	i	i	i	i	i
O=C(CNC1CCCCCC1)Nc1ccc(N2CCCC2)cc1	i	i	i	i	i	i	nt	nt
CCOC(=O)CN(Cc1ccccc1)C(=O)OC(C)(C)C	i	i	i	i	i	i	nt	nt
CC(=O)c1ccc(NS(=O)(=O)c2ccccc2)cc1	i	i	i	i	i	i	i	i
O=C(c1cccs1)N1CCC(c2nc3c(nnn3Cc3cccc(Cl)c3)c(=O)[nH]2)CC1	i	i	i	i	i	i	nt	nt
CCCc1nc2ccccc2[nH]1	i	i	i	i	i	i	nt	nt
CC(C)(c1cc(Br)c(O)c(Br)c1)c1cc(Br)c(O)c(Br)c1	nt	nt	nt	nt	43	nt	i	i
c1ccc(-c2nc3ccccn3c2NCc2ccc3c(c2)OCO3)cc1	i	i	i	i	i	i	nt	nt
Cc1cc([N+](=O)[O-])nn1Cc1ccc(C(=O)N/N=C/c2ccc(O)cc2O)cc1	i	i	i	i	65	i	i	i
COc1ccccc1N(CN1C(=O)c2ccccc2C1=O)C(=O)c1cccnc1	i	i	i	i	i	i	nt	nt
CC1CCN(S(=O)(=O)c2ccc(C(=O)Nc3nnc(C4CC4)o3)cc2)CC1	i	i	i	i	i	i	i	i
c1ccc(-c2cccc(-c3ccccn3)n2)nc1	i	i	i	i	63	i	i	i
Clc1c(-c2nnc3n2CCCCC3)sc2ccccc12	i	i	i	i	i	i	nt	nt
CCCn1ncc(CN2CCC(n3nccc3NC(=O)c3ccccc3OC)CC2)c1C	i	i	i	i	i	i	nt	nt
COC(=O)c1sc(-c2ccc(Cl)cc2)cc1NC(=O)c1ccccc1C(=O)O	i	i	i	i	i	i	nt	nt
Cc1cc(C)n2nc(-c3ccc(Br)cc3)cc2n1	i	i	i	i	i	i	i	i
CC1CCCCN1CCCNC(=O)c1ccc(N2CCCC2=O)cc1 (stereo not given)	i	i	i	i	i	i	nt	nt
CCOc1ccc2nc(SCC(=O)NC3CCS(=O)(=O)C3)[nH]c2c1 (stereo not given)	i	i	i	i	i	i	nt	nt
Nc1cc2c3c(cccc3c1)C(=O)N(CCN1CCCC1)C2=O	i	i	i	i	48	i	i	i
COc1ccc(C2CC(=O)C3=C(C2)NC(C)=C(C(=O)Nc2ccccc2C)C3c2coc3ccc(C)cc3c2=O)cc1OC (stereo not given)	nt	nt	nt	nt	i	nt	nt	nt
O=C(O)CN(c1ccccc1F)S(=O)(=O)c1ccccc1	i	i	i	i	i	i	i	i
O=C(Cc1ccccc1F)Nc1cc(S(=O)(=O)N2CCCC2)ccc1Cl	nt	nt	nt	nt	i	nt	nt	nt
CC(C)N1C(=O)C2(OCCCO2)c2cc(Br)ccc21	i	i	i	i	60	i	i	i
CCn1c(SCC(=O)Nc2ccc(OC)c(OC)c2)nnc1-c1cccs1	i	i	i	i	i	i	i	i
SMILES	TRPC4 PAM	TRPC4 agonist	TRPC4 inh	TRPC6 activator	CR mimetic SO	TRPC6 inhibitor	CR mimetic CP	DHE counter
Cc1cc(C)n2nc(-c3ccc(Cl)cc3)cc2n1	i	i	i	i	i	i	i	i
Cn1c(=O)c2c(nc(CN3CCOCC3)n2CCN2CCOCC2)n(C)c1=O	i	i	i	i	60	i	i	i
O=C(CN1C(=O)NC2(CCCCCCC2)C1=O)Nc1ccc(OC(F)F)cc1	nt	nt	nt	nt	i	nt	nt	nt
CCS(=O)(=O)N1CCc2nc(-c3ccccc3)sc2C1	i	i	i	i	46	i	i	i
CC(=O)Nc1ccc(S(=O)(=O)N(C)c2ccccc2)cc1	i	i	i	i	i	i	i	i
CC(=O)Nc1ccc(NC(=O)CSc2ccc(-c3ccc(-n4ccnc4)cc3)nn2)cc1	i	i	i	i	i	i	i	i
O=C1C=C(NC2=CC3OC(c4ccccc4)OCC3OC2=O)CCC1 (stereo not given)	i	i	i	i	60	i	i	i
O=C(c1ccc(N2CCN(CCO)CC2)nc1)N1CCOCC1	i	i	i	i	i	i	nt	nt
Cc1cc(C)n2nc(-c3ccccc3)c(-c3ccccc3)c2n1	i	i	i	i	i	i	i	i
CCC(=O)N1CCc2cc(S(=O)(=O)NCCC(=O)N3CCN(c4cccc(C)c4)C(C)C3)ccc21 (stereo not given)	i	i	i	i	63	i	i	i
Cc1cc(NS(=O)(=O)c2ccccc2)c(C)c(Cl)c1O	i	i	i	i	i	i	i	i
COc1ccc(-c2c[n+](CC(=O)N3c4ccccc4Sc4ccccc43)c3n2CCC3)cc1	i	i	i	i	i	i	nt	nt
CN(c1ccc(C(=O)O)cc1)S(=O)(=O)c1ccccc1	i	i	i	i	i	i	i	i
Cn1cc(C2CC(c3ccccc3)=NN2C(=O)c2ccccc2)c2ccccc21 (stereo not given)	i	i	i	i	59	i	i	i
OCCN(CCO)c1nc(-c2ccccc2)nc2c1oc1ccccc12	i	i	i	i	i	i	nt	nt
CNC(=O)c1cc(Nc2nnc(-c3ccc(C)c(S(N)(=O)=O)c3)c3ccccc23)ccc1OC	i	i	i	i	58	i	i	i
O=C(c1cccs1)N(Cc1ccco1)Cc1cc2ccccc2[nH]c1=O	i	i	i	i	i	i	nt	nt
O=C(NC(=O)N1CCCC1)c1csnn1	i	i	i	i	64	i	i	i
O=C1c2cccc3cc([N+](=O)[O-])cc(c23)C(=O)N1CCN1CCCC1	i	i	i	i	nt	i	nt	nt
CCn1nc(C)c(CN2CCCC(CO)(Cc3ccccc3)C2)c1C (stereo not given)	i	i	i	i	i	i	nt	nt
COc1ccc(N/C=C/C(=O)c2cc(OC)c(OC)c(OC)c2)cc1	i	i	i	i	i	i	nt	nt
